Experimental data as given in ChEMBL document CHEMBL5058577, “EUbOPEN Chemogenomics Library 2 (Multiplex)” (2022).

System: Fibroblast
Experiment: Multiplex assay against human fibroblast
Format: toxicity, cell-based
Outline: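 Phenotypes for tubulin, mitochondrial mass and membrane permeability are expressed as per cents of healthy-nucleus cells. Cells were stained live at seeding with Hoechst33342, BioTracker Green Microtubule Cytoskeleton Dye, MitoTracker Red and Annexin V Alexa Fluor 680, then imaged after compound addition on a CQ1 microscope at 37°C and 5% CO2. Machine-learning gating in CellPathfinder separated Hoechst high-intensity objects from normal cells, divided normal cells by nuclear state (healthy, pyknosed, fragmented) and divided pyknosed cells into mitotic or apoptotic.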

[1] = 12 h, 1 µM, compound concentration 1 uM, replicate 1
[2] = 12 h, 1 µM, compound concentration 1 uM, replicate 2
[3] = 12 h, 10 µM, compound concentration 10 uM, replicate 1
[4] = 12 h, 10 µM, compound concentration 10 uM, replicate 2
[5] = 24 h, 1 µM, compound concentration 1 uM, replicate 1
[6] = 24 h, 1 µM, compound concentration 1 uM, replicate 2
[7] = 24 h, 10 µM, compound concentration 10 uM, replicate 1
[8] = 24 h, 10 µM, compound concentration 10 uM, replicate 2
[9] = 48 h, 1 µM, compound concentration 1 uM, replicate 1
[10] = 48 h, 1 µM, compound concentration 1 uM, replicate 2
[11] = 48 h, 10 µM, compound concentration 10 uM, replicate 1
[12] = 48 h, 10 µM, compound concentration 10 uM, replicate 2

Cc1sc2c(c1C)C(c1ccc(Cl)cc1)=N[C@@H](CC(=O)NCCCCCCCCNC(=O)COc1cccc3c1C(=O)N(C1CCC(=O)NC1=O)C3=O)c1nnc(C)n1-2 (some centres not stated)
Population Apoptotic (%) [1]: 57% | Population Fragmented Nuclei (%) [1]: 10% | Population Healthy Nuclei (%) [1]: 72% | Population Hoechst High Intensity Objects (%) [1]: 3% | Population Membrane Permeable-Phenotype (%) [1]: 1% | Population Mitochondria Different-Phenotype (%) [1]: 4% | Population Mitotic Cells (%) [1]: 42% | Population Normal (%) [1]: 96% | Population Pyknosed Nuclei (%) [1]: 16% | Population Tubulin-Different-Phenotype (%) [1]: 25% | Total Cell Count [1]: 118 | Population Apoptotic (%) [2]: 42% | Population Fragmented Nuclei (%) [2]: 34% | Population Healthy Nuclei (%) [2]: 34% | Population Hoechst High Intensity Objects (%) [2]: 6% | Population Membrane Permeable-Phenotype (%) [2]: 23% | Population Mitochondria Different-Phenotype (%) [2]: 23% | Population Mitotic Cells (%) [2]: 57% | Population Normal (%) [2]: 93% | Population Pyknosed Nuclei (%) [2]: 31% | Population Tubulin-Different-Phenotype (%) [2]: 66% | Total Cell Count [2]: 94 | Population Apoptotic (%) [3]: 54% | Population Fragmented Nuclei (%) [3]: 13% | Population Healthy Nuclei (%) [3]: 56% | Population Hoechst High Intensity Objects (%) [3]: 11% | Population Membrane Permeable-Phenotype (%) [3]: 1% | Population Mitochondria Different-Phenotype (%) [3]: 19% | Population Mitotic Cells (%) [3]: 45% | Population Normal (%) [3]: 88% | Population Pyknosed Nuclei (%) [3]: 30% | Population Tubulin-Different-Phenotype (%) [3]: 50% | Total Cell Count [3]: 171 | Population Apoptotic (%) [4]: 44% | Population Fragmented Nuclei (%) [4]: 27% | Population Healthy Nuclei (%) [4]: 27% | Population Hoechst High Intensity Objects (%) [4]: 17% | Population Membrane Permeable-Phenotype (%) [4]: 7% | Population Mitochondria Different-Phenotype (%) [4]: 26% | Population Mitotic Cells (%) [4]: 55% | Population Normal (%) [4]: 82% | Population Pyknosed Nuclei (%) [4]: 45% | Population Tubulin-Different-Phenotype (%) [4]: 69% | Total Cell Count [4]: 115 | Population Apoptotic (%) [5]: 56% | Population Fragmented Nuclei (%) [5]: 20% | Population Healthy Nuclei (%) [5]: 53% | Population Hoechst High Intensity Objects (%) [5]: 10% | Population Membrane Permeable-Phenotype (%) [5]: 3% | Population Mitochondria Different-Phenotype (%) [5]: 3% | Population Mitotic Cells (%) [5]: 44% | Population Normal (%) [5]: 89% | Population Pyknosed Nuclei (%) [5]: 26% | Population Tubulin-Different-Phenotype (%) [5]: 25% | Total Cell Count [5]: 107 | Population Apoptotic (%) [6]: 65% | Population Fragmented Nuclei (%) [6]: 41% | Population Healthy Nuclei (%) [6]: 32% | Population Hoechst High Intensity Objects (%) [6]: 3% | Population Membrane Permeable-Phenotype (%) [6]: 16% | Population Mitochondria Different-Phenotype (%) [6]: 20% | Population Mitotic Cells (%) [6]: 35% | Population Normal (%) [6]: 96% | Population Pyknosed Nuclei (%) [6]: 25% | Population Tubulin-Different-Phenotype (%) [6]: 72% | Total Cell Count [6]: 80 | Population Apoptotic (%) [7]: 67% | Population Fragmented Nuclei (%) [7]: 20% | Population Healthy Nuclei (%) [7]: 38% | Population Hoechst High Intensity Objects (%) [7]: 13% | Population Membrane Permeable-Phenotype (%) [7]: 3% | Population Mitochondria Different-Phenotype (%) [7]: 9% | Population Mitotic Cells (%) [7]: 32% | Population Normal (%) [7]: 86% | Population Pyknosed Nuclei (%) [7]: 41% | Population Tubulin-Different-Phenotype (%) [7]: 47% | Total Cell Count [7]: 154 | Population Apoptotic (%) [8]: 44% | Population Fragmented Nuclei (%) [8]: 25% | Population Healthy Nuclei (%) [8]: 32% | Population Hoechst High Intensity Objects (%) [8]: 12% | Population Membrane Permeable-Phenotype (%) [8]: 17% | Population Mitochondria Different-Phenotype (%) [8]: 20% | Population Mitotic Cells (%) [8]: 55% | Population Normal (%) [8]: 87% | Population Pyknosed Nuclei (%) [8]: 42% | Population Tubulin-Different-Phenotype (%) [8]: 68% | Total Cell Count [8]: 103 | Population Apoptotic (%) [9]: 88% | Population Fragmented Nuclei (%) [9]: 41% | Population Healthy Nuclei (%) [9]: 24% | Population Hoechst High Intensity Objects (%) [9]: 27% | Population Membrane Permeable-Phenotype (%) [9]: 0% | Population Mitochondria Different-Phenotype (%) [9]: 0% | Population Mitotic Cells (%) [9]: 12% | Population Normal (%) [9]: 72% | Population Pyknosed Nuclei (%) [9]: 33% | Population Tubulin-Different-Phenotype (%) [9]: 33% | Total Cell Count [9]: 102 | Population Apoptotic (%) [10]: 93% | Population Fragmented Nuclei (%) [10]: 42% | Population Healthy Nuclei (%) [10]: 37% | Population Hoechst High Intensity Objects (%) [10]: 8% | Population Membrane Permeable-Phenotype (%) [10]: 27% | Population Mitochondria Different-Phenotype (%) [10]: 20% | Population Mitotic Cells (%) [10]: 6% | Population Normal (%) [10]: 91% | Population Pyknosed Nuclei (%) [10]: 20% | Population Tubulin-Different-Phenotype (%) [10]: 82% | Total Cell Count [10]: 85 | Population Apoptotic (%) [11]: 86% | Population Fragmented Nuclei (%) [11]: 40% | Population Healthy Nuclei (%) [11]: 20% | Population Hoechst High Intensity Objects (%) [11]: 38% | Population Membrane Permeable-Phenotype (%) [11]: 5% | Population Mitochondria Different-Phenotype (%) [11]: 10% | Population Mitotic Cells (%) [11]: 13% | Population Normal (%) [11]: 61% | Population Pyknosed Nuclei (%) [11]: 38% | Population Tubulin-Different-Phenotype (%) [11]: 55% | Total Cell Count [11]: 156 | Population Apoptotic (%) [12]: 57% | Population Fragmented Nuclei (%) [12]: 38% | Population Healthy Nuclei (%) [12]: 38% | Population Hoechst High Intensity Objects (%) [12]: 15% | Population Membrane Permeable-Phenotype (%) [12]: 14% | Population Mitochondria Different-Phenotype (%) [12]: 14% | Population Mitotic Cells (%) [12]: 42% | Population Normal (%) [12]: 84% | Population Pyknosed Nuclei (%) [12]: 23% | Population Tubulin-Different-Phenotype (%) [12]: 80% | Total Cell Count [12]: 108
